Assay results published in ChEMBL document CHEMBL3994675, “Carbamylmethyl Mercaptoacetate Thioether: A Novel Scaffold for the Development of L1 Metallo-β-lactamase Inhibitors” (ACS Med Chem Lett, 2017).
pIC50: −log10 of the molar value.

Key:
[1] = Chemical stability in pH 5 Tris buffer after 4 days by UV-Visible spectral analysis; type: physicochemical; settings: pH 5, 96 h
Summary of the method: (§1)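 Compounds incubated in aqueous solution at pH 5.0, 7.0 and 9.0 for 4 days; stability followed by UV-vis spectra.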

[2] = Chemical stability in pH 7 Tris buffer after 4 days by UV-Visible spectral analysis; type: physicochemical; settings: pH 7, 96 h; summary of the method: as §1
[3] = Chemical stability in pH 9 Tris buffer after 4 days by UV-Visible spectral analysis; type: physicochemical; settings: pH 9, 96 h; summary of the method: as §1
[4] = Inhibition of IMP1 (unknown origin) expressed in Escherichia coli BL21(DE3) at 100 uM using cefazolin as substrate preincubated for 30 mins followed by substrate addition by UV-Visible spectrophotometric method relative to control
Summary of the method: (§2)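 Purified enzyme preincubated with 100 μM inhibitor in its enzyme-specific buffer, then substrate added: 50 μM cefazolin for IMP-1 and L1, 40 μM imipenem for ImiS. Hydrolysis followed by UV-vis spectrophotometry. Preincubation times of 3–60 min were tested. % inhibition = activity without inhibitor (100%) minus residual activity.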

[5] = Inhibition of ImiS (unknown origin) expressed in Escherichia coli BL21(DE3) at 100 uM using imipenem as substrate preincubated for 30 mins followed by substrate addition by UV-Visible spectrophotometric method relative to control; summary of the method: as §2
[6] = Inhibition of L1 (unknown origin) expressed in Escherichia coli BL21(DE3) at 100 uM using cefazolin as substrate preincubated for 30 mins followed by substrate addition by UV-Visible spectrophotometric method relative to control; summary of the method: as §2
[7] = Inhibition of L1 (unknown origin) expressed in Escherichia coli BL21(DE3) using cefazolin as substrate preincubated for 30 mins followed by substrate addition by UV-Visible spectrophotometric method
Summary of the method: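 L1 IC50 measured in 30 mM Tris, pH 8.5, with cefazolin as substrate and inhibitor at 0.1–20 μM. Run in triplicate; mean ± SD reported.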

[8] = Inhibition of IMP1 (unknown origin) expressed in Escherichia coli BL21(DE3) at 100 uM using cefazolin as substrate preincubated for 3 to 60 mins followed by substrate addition by UV-Visible spectrophotometric method; settings: TDE = time-dependent effect; summary of the method: as §2
[9] = Inhibition of ImiS (unknown origin) expressed in Escherichia coli BL21(DE3) at 100 uM using imipenem as substrate preincubated for 3 to 60 mins followed by substrate addition by UV-Visible spectrophotometric method relative to control; settings: TDE = time-dependent effect; summary of the method: as §2
[10] = Inhibition of L1 (unknown origin) expressed in Escherichia coli BL21(DE3) at 100 uM using cefazolin as substrate preincubated for 3 to 60 mins followed by substrate addition by UV-Visible spectrophotometric method relative to control; settings: TDE = time-dependent effect; summary of the method: as §2
[11] = Inhibition of L1 (unknown origin) expressed in Escherichia coli BL21(DE3) using cefazolin as substrate by ITC
Summary of the method: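 Isothermal titration calorimetry at 25 °C with 5 nM L1, 160 μM cefazolin and inhibitor at 0–100 μM; hydrolysis progress monitored as heat flow. Rates from runs at different substrate concentrations plotted against substrate concentration at 0, 50 and 100 μM inhibitor.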

[12] = Inhibition of L1 (unknown origin) expressed in Escherichia coli DH10B harboring pBC SK(+)-L1 assessed as potentiation of cefazolin-induced antibacterial activity by measuring cefazolin MIC at 1024 ug/ml after 12 hrs macrodilution broth method
Summary of the method: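 Cefazolin MICs were read for E. coli DH10B carrying pBC SK(+)-L1 across a series of inhibitor concentrations. Cefazolin alone (no inhibitor) on the same strain served as the reference MIC. E. coli not expressing L1 was tested alongside as the susceptible comparator.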

Escherichia coli [13] = test: Growth inhibition of Escherichia coli DH10B harboring pBC SK(+)-L1 at 1024 ug/ml after 12 hrs macrodilution broth method; parameters: species or system K-12 substr. DH10B
Summary of the method: (§3)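 Cefazolin MIC determined for E. coli DH10B carrying pBC SK(+)-L1 and for E. coli not expressing L1, with and without compound.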

Escherichia coli [14] = test: Growth inhibition of Escherichia coli DH10B at 1024 ug/ml after 12 hrs macrodilution broth method; parameters: species or system K-12 substr. DH10B; summary of the method: as §3
L929 = test: Cytotoxicity against mouse L929 cells assessed as reduction in cell viability up to 400 uM after 48 hrs by CCK assay; type: cell-based; settings: l929, 48 h
Summary of the method: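 L-929 mouse fibroblasts exposed to compound at 12.5, 25, 50, 100, 200 and 400 μM working concentrations; cell viability measured.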

Cc1ccc(NC(=O)CSCC(=O)[O-])cc1.[K+]
Stability [1]: Stable
Stability [2]: Stable
Stability [3]: Stable
inhibition [4]: 37%
inhibition [5]: 52%
inhibition [6]: 97%
pIC50 [7]: 6.39
inhibition [7]: Dose-dependent effect
inhibition [8]: Tde
inhibition [9]: Tde
inhibition [10]: Tde
inhibition [11]: Dose-dependent effect
MIC [12]: 16 µg/mL
growth inhibition (GI) (Escherichia coli [13]): Non-Toxic
growth inhibition (GI) (Escherichia coli [14]): Non-Toxic
Activity (L929): Non-Toxic
